# Reference: ChEMBL document CHEMBL4229502, “Asperidines A-C, pyrrolidine and piperidine derivatives from the soil-derived fungus Aspergillus sclerotiorum PSU-RSPG178” (Bioorg Med Chem, 2018)
# pIC50: −log10 of the molar value. Activity calls are given as the source filed them. No cut-off for these calls is given here.
# Legend:
# [1] = system: Vero; experiment: Cytotoxicity against African green monkey Vero cells by GFP-based assay; assay type: cell-based; settings: Chlorocebus sabaeus
# Summary of the method: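 Vero cell assay run in triplicate following a previously published method, with ellipticine as reference drug; IC50 reported.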
# [2] = target: T1, 3-hydroxy-3-methylglutaryl-coenzyme A reductase (Homo sapiens) (UniProt P04035); experiment: Inhibition of human HMG-CoA reductase catalytic domain at 200 uM using HMG-CoA as substrate measured every 20 secs for 10 mins relative to control
# T1 sequence (whole entry): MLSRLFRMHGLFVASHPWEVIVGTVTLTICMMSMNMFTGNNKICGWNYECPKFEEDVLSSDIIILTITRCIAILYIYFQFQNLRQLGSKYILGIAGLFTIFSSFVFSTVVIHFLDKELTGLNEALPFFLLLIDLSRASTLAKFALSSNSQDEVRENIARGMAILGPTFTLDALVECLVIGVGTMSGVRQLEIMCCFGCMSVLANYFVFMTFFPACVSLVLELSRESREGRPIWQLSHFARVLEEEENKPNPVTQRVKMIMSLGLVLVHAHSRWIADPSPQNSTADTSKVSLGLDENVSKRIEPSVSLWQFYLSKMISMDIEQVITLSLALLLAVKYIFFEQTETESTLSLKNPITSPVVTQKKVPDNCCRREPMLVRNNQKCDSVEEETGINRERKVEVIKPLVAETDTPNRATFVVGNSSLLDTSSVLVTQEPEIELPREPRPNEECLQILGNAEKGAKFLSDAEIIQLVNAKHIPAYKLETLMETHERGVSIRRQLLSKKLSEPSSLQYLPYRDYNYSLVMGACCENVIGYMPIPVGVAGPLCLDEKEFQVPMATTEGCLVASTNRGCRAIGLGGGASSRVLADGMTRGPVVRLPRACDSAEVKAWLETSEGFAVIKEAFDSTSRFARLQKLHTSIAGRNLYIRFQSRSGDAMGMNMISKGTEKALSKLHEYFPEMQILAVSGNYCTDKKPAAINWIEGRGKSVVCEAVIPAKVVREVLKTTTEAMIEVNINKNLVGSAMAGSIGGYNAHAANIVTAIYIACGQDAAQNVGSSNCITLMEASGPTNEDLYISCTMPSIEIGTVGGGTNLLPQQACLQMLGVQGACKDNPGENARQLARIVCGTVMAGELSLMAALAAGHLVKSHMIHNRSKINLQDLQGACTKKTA
# Summary of the method: (§1)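 Cell-free kit assay: human HMGR catalytic domain added to buffer with NADPH and HMG-CoA to start the reaction at 37 °C. NADPH oxidation followed as A340 every 20 s for 10 min. Results expressed as percent inhibition of untreated control, n = 3.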
# [3] = system: Caco-2; experiment: Cytotoxicity against human Caco2 cells assessed as decrease in cell viability at 12.5 to 100 uM after 24 hrs by MTT assay; assay type: cell-based; settings: caco-2, 24 h
# Summary of the method: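 Caco-2 cells (ATCC, passages 2–22, DMEM/F-12 with 10% FBS) were plated at 2.5 × 10^4 cells/well for 24 h, then exposed to 12.5, 25, 50, 75 and 100 µM for 24 h. After washing, cells got 5 mg/mL MTT for 4 h, crystals were dissolved in DMSO and A570 read. Viability is % of control, means ± S.E.M., n = 5.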
# [4] = system: Caco-2; experiment: Antioxidant activity in human Caco2 cells assessed as decrease in reactive oxygen species level after 24 hrs by DCFH-DA dye-based fluorescence assay; assay type: functional, cell-based
# Summary of the method: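 Caco-2 cells (ATCC, passages 2–22, DMEM/F-12 with 10% FBS) were exposed 24 h at 12.5–100 µM. They were then loaded with 10 µM DCFH-DA for 1 h at 37 °C in the dark and incubated 30 min without H2O2. Fluorescence was read at ex 495/em 527 nm. Means ± S.E.M., n = 3, vs untreated control cells.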
# [5] = system: Caco-2; experiment: Antioxidant activity in human Caco2 cells assessed as decrease in H2O2-induced reactive oxygen species level after 24 hrs by DCFH-DA dye-based fluorescence assay; assay type: functional, cell-based
# Summary of the method: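 Caco-2 cells (ATCC, passages 2–22, DMEM/F-12 with 10% FBS) were treated 24 h at 12.5–100 µM. They were loaded with 10 µM DCFH-DA for 1 h at 37 °C in the dark, then exposed to 0.5 mM H2O2 for 30 min and washed twice. Fluorescence was read at ex 495/em 527 nm. Means ± S.E.M., n = 3, vs H2O2-exposed control cells.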
# [6] = target: Cystic fibrosis transmembrane conductance regulator (Homo sapiens, UniProt P13569); experiment: Inhibition of CFTR-mediated forskolin-induced chloride secretion in human T84 cells after 15 mins by short-circuit current analysis; assay type: cell-based
# Summary of the method: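 T84 monolayers grown on 1 cm² porous inserts (500,000 cells/insert) until TEER > 1000 Ω·cm², then mounted in Ussing chambers. Symmetrical Krebs solution (pH 7.3, 10 mM glucose) was gassed with 95% O2/5% CO2 at 37 °C. Chloride secretion was stimulated with 20 µM forskolin, then compound added apically at varied concentrations. Short-circuit current recorded; IC50 from Hill equation.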
# [7] = target: T1, 3-hydroxy-3-methylglutaryl-coenzyme A reductase (Homo sapiens); experiment: Inhibition of human HMG-CoA reductase catalytic domain at 1 uM using HMG-CoA as substrate measured every 20 secs for 10 mins relative to control; summary of the method: as §1
inhibition [2],inhibition [6],pIC50 [6],inhibition [7] [%],SMILES,pIC50 [1],Activity [3],Activity [4],Activity [5],Activity [1]
29%,Dose-dependent effect,–,–,CCCCCCCC[C@@H]1CC[C@H](O)[C@H](Cc2ccccc2)N1C,4.29,Non-Toxic,Dose-dependent effect,Dose-dependent effect,–
inactive,–,4.23,–,CCCCCCCCC[C@@H]1C[C@H](O)[C@H]2C[N@]1O[C@@H]2c1ccccc1,–,Non-Toxic,Dose-dependent effect,Dose-dependent effect,Non-Toxic
–,–,–,86,CC[C@H](C)C(=O)O[C@H]1C[C@H](O)C=C2C=C[C@H](C)[C@H](CC[C@@H](O)C[C@@H](O)CC(=O)O)[C@H]21,–,–,–,–,–
–,–,–,–,Cc1c2ccncc2c(C)c2c1[nH]c1ccccc12 [ELLIPTECINE],5.39,–,–,–,–
